Assay results: ChEMBL document CHEMBL3739387, “Discovery and SAR of Novel and Selective Inhibitors of Urokinase Plasminogen Activator (uPA) with an Imidazo[1,2-a]pyridine Scaffold” (J Med Chem, 2015)
Active and inactive are the calls of the source. The calls are words filed in the database; no cut-off is given here.

Assays:
[1] = target: T1, Urokinase-type plasminogen activator (Homo sapiens, UniProt P00749); assay: Inhibition of human uPA using pyro-Glu-Gly-Arg-pNA as substrate assessed as para-nitroaniline release from substrate measured for 5 mins by spectrophotometric assay
[2] = target: T2, Prothrombin (Homo sapiens, UniProt P00734); assay: Inhibition of human plasma thrombin using pyroGlu-Pro-Arg-pNA-HCl as substrate measured for 5 mins by spectrophotometric assay; format: cell-free
In short: (§1)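 Thrombin from human plasma with pyroGlu-Pro-Arg-pNA (CS-21(66), Km 400 μM) at 415 μM in assay. 50 mM HEPES pH 8.2. pNA release at 405 nm over 5 min at 37 °C, in duplicate.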

[3] = target: T3, Tissue-type plasminogen activator (Homo sapiens, UniProt P00750); assay: Inhibition of recombinant human tPA using H-D-Ile-Pro-L-Arg-pNA-2HCl as substrate measured for 5 mins by spectrophotometric assay
Target sequence in this assay (P00750 whole entry): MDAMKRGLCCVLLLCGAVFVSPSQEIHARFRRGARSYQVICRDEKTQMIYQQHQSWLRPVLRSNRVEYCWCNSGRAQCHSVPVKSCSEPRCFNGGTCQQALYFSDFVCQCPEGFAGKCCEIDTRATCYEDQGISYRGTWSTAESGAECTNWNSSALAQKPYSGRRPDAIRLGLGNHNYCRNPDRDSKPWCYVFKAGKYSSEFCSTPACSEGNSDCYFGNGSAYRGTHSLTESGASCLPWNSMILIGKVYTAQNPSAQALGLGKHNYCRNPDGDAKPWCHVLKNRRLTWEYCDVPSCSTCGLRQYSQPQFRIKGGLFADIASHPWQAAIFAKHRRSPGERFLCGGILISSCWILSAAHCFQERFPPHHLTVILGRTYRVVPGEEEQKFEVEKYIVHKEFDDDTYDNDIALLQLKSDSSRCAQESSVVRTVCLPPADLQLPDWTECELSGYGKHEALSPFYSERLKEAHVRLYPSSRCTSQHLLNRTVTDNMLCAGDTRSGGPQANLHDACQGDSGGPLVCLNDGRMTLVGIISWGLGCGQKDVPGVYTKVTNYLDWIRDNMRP

[4] = target: T4, Coagulation factor X (Homo sapiens, UniProt P00742); assay: Inhibition of purified human factor 10a using Suc-Ile-Glu(gammaPip)-GlyArg-pNa-HCl as substrate measured for 5 mins by spectrophotometric assay
T4 sequence (P00742 41-179 limits assumed): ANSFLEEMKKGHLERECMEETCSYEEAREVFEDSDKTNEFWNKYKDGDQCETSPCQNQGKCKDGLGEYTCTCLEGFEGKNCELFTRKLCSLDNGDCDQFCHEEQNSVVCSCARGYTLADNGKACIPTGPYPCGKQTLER
T4 sequence (P00742 235-488 limits assumed): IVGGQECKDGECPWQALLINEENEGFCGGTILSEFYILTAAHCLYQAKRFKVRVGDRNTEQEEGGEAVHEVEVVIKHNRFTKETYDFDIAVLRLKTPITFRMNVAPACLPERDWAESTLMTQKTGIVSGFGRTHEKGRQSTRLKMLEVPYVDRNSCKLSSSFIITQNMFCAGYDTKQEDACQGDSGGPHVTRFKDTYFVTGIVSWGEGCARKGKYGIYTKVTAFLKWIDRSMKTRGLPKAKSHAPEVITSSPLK
In short: (§2)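 Purified human factor Xa, substrate Suc-Ile-Glu(γPip)-Gly-Arg-pNA (CS-11(32)) at 411 μM in assay. HEPES pH 8.2. Read at 405 nm for 5 min at 37 °C, duplicate wells.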

[5] = target: T5, Plasminogen (Homo sapiens, UniProt P00747); assay: Inhibition of human plasma plasmin using pyroGlu-Pro-Arg-pNA-HCl as substrate measured for 5 mins by spectrophotometric assay; format: cell-free
T5 sequence (P00747 97-580 limits assumed): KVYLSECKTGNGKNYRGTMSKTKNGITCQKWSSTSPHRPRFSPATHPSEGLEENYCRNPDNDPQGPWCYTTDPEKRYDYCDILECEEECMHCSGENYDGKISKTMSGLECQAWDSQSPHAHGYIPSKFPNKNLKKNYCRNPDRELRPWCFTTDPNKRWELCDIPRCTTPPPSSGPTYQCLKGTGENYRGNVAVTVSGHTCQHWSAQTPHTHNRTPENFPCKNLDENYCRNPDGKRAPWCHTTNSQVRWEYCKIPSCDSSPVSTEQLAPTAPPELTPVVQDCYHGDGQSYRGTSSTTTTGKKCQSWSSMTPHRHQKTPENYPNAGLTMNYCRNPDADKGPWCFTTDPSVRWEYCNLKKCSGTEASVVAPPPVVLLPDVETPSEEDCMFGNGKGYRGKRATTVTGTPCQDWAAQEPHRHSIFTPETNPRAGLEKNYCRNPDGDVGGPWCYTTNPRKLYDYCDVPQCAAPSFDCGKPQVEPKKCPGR
T5 sequence (P00747 581-810 limits assumed): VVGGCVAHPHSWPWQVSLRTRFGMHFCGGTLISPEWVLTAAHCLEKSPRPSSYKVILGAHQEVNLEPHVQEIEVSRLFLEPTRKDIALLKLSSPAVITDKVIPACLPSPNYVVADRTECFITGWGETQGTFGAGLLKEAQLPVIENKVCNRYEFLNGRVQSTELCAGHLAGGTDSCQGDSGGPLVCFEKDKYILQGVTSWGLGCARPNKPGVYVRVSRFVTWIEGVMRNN
In short: (§3)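 Plasmin purified from human plasma. Substrate pyroGlu-Pro-Arg-pNA (CS-21(66), Km 400 μM) at 400 μM in assay. HEPES pH 7.0, 37 °C, absorbance at 405 nm followed for 5 min, duplicates.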

[6] = target: T6, Plasma kallikrein (Homo sapiens, UniProt P03952); assay: Inhibition of human plasma kallikrein using D-Pro-Phe-Arg-pNA-2HCl as substrate measured for 5 mins by spectrophotometric assay; format: cell-free
T6 sequence (P03952 20-390 limits assumed): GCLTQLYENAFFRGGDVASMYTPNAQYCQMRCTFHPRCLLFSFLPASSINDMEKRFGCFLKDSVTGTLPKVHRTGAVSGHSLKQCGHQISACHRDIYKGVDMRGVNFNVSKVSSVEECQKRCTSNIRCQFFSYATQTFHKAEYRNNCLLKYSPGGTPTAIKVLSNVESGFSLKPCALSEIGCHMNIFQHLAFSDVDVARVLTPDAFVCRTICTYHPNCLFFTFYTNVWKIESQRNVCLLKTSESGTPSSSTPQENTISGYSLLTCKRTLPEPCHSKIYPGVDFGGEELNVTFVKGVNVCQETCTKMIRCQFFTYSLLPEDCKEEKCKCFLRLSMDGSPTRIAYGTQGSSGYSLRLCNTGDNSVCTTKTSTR
T6 sequence (P03952 391-638 limits assumed): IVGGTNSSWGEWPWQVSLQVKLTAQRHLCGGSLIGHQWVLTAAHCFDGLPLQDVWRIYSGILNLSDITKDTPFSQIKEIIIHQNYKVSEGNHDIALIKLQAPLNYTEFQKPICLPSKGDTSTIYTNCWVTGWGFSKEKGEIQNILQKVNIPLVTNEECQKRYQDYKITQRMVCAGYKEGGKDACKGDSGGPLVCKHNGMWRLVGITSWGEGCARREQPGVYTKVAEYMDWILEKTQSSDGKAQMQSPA
In short: (§4)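 Human plasma kallikrein, chromogenic substrate CS-31(02) (Km 269 μM) at 269 μM in assay. 50 mM HEPES at pH 7.4. Absorbance at 405 nm over 5 min at 37 °C, duplicates.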

[7] = Inhibition of bovine pancreatic trypsin using Nalpha-benzoyl-D,L-Arg-pNA-HCl as substrate measured for 5 mins by spectrophotometric assay; set-up: species or system Bos taurus
[8] = target: T7, Coagulation factor VII (Homo sapiens) (UniProt P08709); assay: Inhibition of purified human factor 7a using MeSO2-Cha-Abu-Arg-pNA as substrate at 100 uM measured for 5 mins by spectrophotometric assay
T7 sequence (whole entry): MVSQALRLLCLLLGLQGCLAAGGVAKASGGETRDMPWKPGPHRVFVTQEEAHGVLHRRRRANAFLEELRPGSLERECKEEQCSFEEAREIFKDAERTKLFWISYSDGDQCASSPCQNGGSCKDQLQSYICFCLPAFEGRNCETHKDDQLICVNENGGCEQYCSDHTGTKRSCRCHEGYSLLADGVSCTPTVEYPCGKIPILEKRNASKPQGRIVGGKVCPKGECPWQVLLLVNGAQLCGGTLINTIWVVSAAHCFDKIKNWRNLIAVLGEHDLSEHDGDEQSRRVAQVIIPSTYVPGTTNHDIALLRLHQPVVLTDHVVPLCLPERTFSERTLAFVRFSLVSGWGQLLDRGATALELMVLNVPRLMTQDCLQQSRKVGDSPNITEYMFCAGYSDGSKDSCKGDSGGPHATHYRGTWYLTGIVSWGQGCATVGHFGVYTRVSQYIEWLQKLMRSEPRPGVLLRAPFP
In short: (§5)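 Purified human plasma FVIIa with tissue factor (Innovin) present. MeSO2-Cha-Abu-Arg-pNA at 800 μM in assay. Buffer 50 mM HEPES pH 7.5, 100 mM NaCl, 5 mM CaCl2, 0.1% BSA.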

[9] = target: T2, Prothrombin; assay: Inhibition of human plasma thrombin using pyroGlu-Pro-Arg-pNA-HCl as substrate at 100 uM measured for 5 mins by spectrophotometric assay; format: cell-free; in short: as §1
[10] = target: T3, Tissue-type plasminogen activator; assay: Inhibition of recombinant human tPA using H-D-Ile-Pro-L-Arg-pNA-2HCl as substrate at 100 uM measured for 5 mins by spectrophotometric assay
Target sequence in this assay (P00750 36-562 limits assumed): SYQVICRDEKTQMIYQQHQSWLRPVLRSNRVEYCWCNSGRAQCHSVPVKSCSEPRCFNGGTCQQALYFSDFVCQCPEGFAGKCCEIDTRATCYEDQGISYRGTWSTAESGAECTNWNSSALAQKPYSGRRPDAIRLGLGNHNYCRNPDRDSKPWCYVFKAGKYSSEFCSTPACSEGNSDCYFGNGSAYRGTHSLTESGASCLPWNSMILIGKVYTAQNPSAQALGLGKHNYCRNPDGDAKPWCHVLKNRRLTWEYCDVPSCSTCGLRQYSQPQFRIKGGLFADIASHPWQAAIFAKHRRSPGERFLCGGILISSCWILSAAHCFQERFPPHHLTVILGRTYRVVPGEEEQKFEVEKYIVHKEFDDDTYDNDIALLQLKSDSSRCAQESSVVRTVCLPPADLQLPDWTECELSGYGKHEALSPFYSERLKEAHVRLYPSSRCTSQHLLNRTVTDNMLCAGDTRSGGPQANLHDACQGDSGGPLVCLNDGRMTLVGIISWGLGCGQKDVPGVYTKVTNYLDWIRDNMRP

[11] = target: T4, Coagulation factor X; assay: Inhibition of purified human factor 10a using Suc-Ile-Glu(yPip)-GlyArg-pNa-HCl as substrate at 100 uM measured for 5 mins by spectrophotometric assay; in short: as §2
[12] = target: T5, Plasminogen; assay: Inhibition of human plasma plasmin using pyroGlu-Pro-Arg-pNA-HCl as substrate at 100 uM measured for 5 mins by spectrophotometric assay; format: cell-free; in short: as §3
[13] = target: T6, Plasma kallikrein; assay: Inhibition of human plasma kallikrein using D-Pro-Phe-Arg-pNA-2HCl as substrate at 100 uM measured for 5 mins by spectrophotometric assay; format: cell-free; in short: as §4
[14] = species: Bos taurus; assay: Inhibition of bovine pancreatic trypsin using Na-benzoyl-D,L-Arg-pNA-HCl as substrate at 100 uM measured for 5 mins by spectrophotometric assay
[15] = species: Homo sapiens; assay: Selectivity index, ratio of IC50 for human plasma thrombin to IC50 for human uPA
[16] = species: Homo sapiens; assay: Selectivity index, ratio of IC50 for recombinant human tPA to IC50 for human uPA
[17] = species: Homo sapiens; assay: Selectivity index, ratio of IC50 for purified human factor 10a to IC50 for human uPA
[18] = species: Homo sapiens; assay: Selectivity index, ratio of IC50 for human plasma plasmin to IC50 for human uPA
[19] = species: Homo sapiens; assay: Selectivity index, ratio of IC50 for human plasma kallikrein to IC50 for human uPA
[20] = Selectivity index, ratio of IC50 for bovine pancreatic trypsin to IC50 for human uPA
[21] = species: Homo sapiens; assay: Selectivity index, ratio of IC50 for purified human factor 7a to IC50 for human uPA
[22] = target: T8, Coagulation factor VII (Homo sapiens, UniProt P08709); assay: Inhibition of purified human factor 7a using MeSO2-Cha-Abu-Arg-pNA as substrate measured for 5 mins by spectrophotometric assay; in short: as §5
T8 sequence (P08709 whole entry): T7 sequence (whole entry)

[23] = target: T1, Urokinase-type plasminogen activator; assay: Reversible inhibition of human uPA using pyro-Glu-Gly-Arg-pNA as substrate assessed as para-nitroaniline release from substrate measured for 5 mins by spectrophotometry based enzyme kinetics assay
[24] = target: T1, Urokinase-type plasminogen activator; assay: Tight binding inhibition of human uPA using pyro-Glu-Gly-Arg-pNA as substrate assessed as para-nitroaniline release from substrate measured for 5 mins by spectrophotometry based enzyme kinetics assay
[25] = target: T1, Urokinase-type plasminogen activator; assay: Slow dissociating inhibition of human uPA using pyro-Glu-Gly-Arg-pNA as substrate assessed as para-nitroaniline release from substrate measured for 5 mins by spectrophotometry based enzyme kinetics assay

IC50 [1]: 0.097 µM | IC50 [2]: > 100 µM | IC50 [3]: > 100 µM | IC50 [4]: > 100 µM | IC50 [5]: > 100 µM | IC50 [6]: > 100 µM | IC50 [7]: > 100 µM | inhibition [8]: 1.4% | inhibition [9]: 19.2% | inhibition [10]: 8% | inhibition [11]: 41.8% | inhibition [12]: 13.6% | inhibition [13]: 2.8% | inhibition [14]: 42.7% | Ratio IC50 [15]: > 1000 | Ratio IC50 [16]: > 1000 | Ratio IC50 [17]: > 1000 | Ratio IC50 [18]: > 1000 | Ratio IC50 [19]: > 1000 | Ratio IC50 [20]: > 1000 | Ratio IC50 [21]: > 1000 | IC50 [22]: > 100 µM | inhibition [23]: Active | inhibition [24]: Active | inhibition [25]: Active
SMILES: CCCCNC(=O)c1ccn2c(NCc3ccc(NC(=N)N)cc3)cnc2c1
